Columns and labels:
Format in all cases: functional
MDA-MB-435 [1] = test: Growth inhibition of human MDA-MB-435 cells assessed as cell growth at 10 uM incubated for 48 hrs by sulforhodamine B assay; conditions: MDA-MB-435, 48 h, read-out: Activity
[2] = Growth inhibition of human HOP92 cells assessed as cell growth at 10 uM incubated for 48 hrs by sulforhodamine B assay; conditions: HOP-92, 48 h, read-out: Activity
[3] = Growth inhibition of human HL-60(TB) cells assessed as cell growth at 10 uM incubated for 48 hrs by sulforhodamine B assay; conditions: HL-60, 48 h, read-out: Activity
[4] = Growth inhibition of human OVCAR5 cells assessed as cell growth at 10^-7 M incubated for 48 hrs by sulforhodamine B assay; conditions: OVCAR-5, 48 h, read-out: Activity
A498 [5] = test: Growth inhibition of human A498 cells incubated for 48 hrs by sulforhodamine B assay; conditions: A498, 48 h
Summary of the method: (§1)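 Five-dose assay: five concentrations from 10-fold or ½-log serial dilutions. Cells are plated at 5,000–40,000 per well according to doubling time, grown 24 h, then exposed 48 h at 37 °C, 5% CO₂. Fixed with cold 50% TCA (final addition) for 60 min at 4 °C and stained with 0.4% SRB in 1% acetic acid. Bound dye is solubilized in 10 mM Tris base and read at 515 nm. GI₅₀ is where [(Ti−Tz)/(C−Tz)]×100 = 50, with a time-zero plate as Tz.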

[6] = Growth inhibition of human OVCAR3 cells assessed as cell growth at 10^-4 M incubated for 48 hrs by sulforhodamine B assay; conditions: OVCAR-3, 48 h, read-out: Activity
MCF7 = test: Growth inhibition of human MCF7 cells assessed as cell growth at 10^-7 M incubated for 48 hrs by sulforhodamine B assay; conditions: MCF7, 48 h, read-out: Activity
[7] = Growth inhibition of human HCT116 cells assessed as cell growth at 10^-6 M incubated for 48 hrs by sulforhodamine B assay; conditions: HCT-116, 48 h, read-out: Activity
Summary of the method: (§2)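 Cells seeded at 5,000–40,000/well according to doubling time and preincubated 24 h at 37 °C, 5% CO2. Time-zero plates were TCA-fixed. DMSO concentrate was diluted in medium with 50 µg/ml gentamicin to give five concentrations (10-fold or ½ log steps), then exposed 48 h. Cells were TCA-fixed, stained with 0.4% SRB and read at 515 nm. Percent growth was taken against time-zero and control; GI50, TGI and LC50 derived.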

[8] = Growth inhibition of human UO31 cells assessed as cell growth at 10^-4 M incubated for 48 hrs by sulforhodamine B assay; conditions: UO-31, 48 h, read-out: Activity
[9] = Growth inhibition of human SNB19 cells assessed as cell growth at 10^-4 M incubated for 48 hrs by sulforhodamine B assay; conditions: SNB-19, 48 h, read-out: Activity
NCI-H460 = test: Growth inhibition of human NCI-H460 cells assessed as cell growth at 10^-8 M incubated for 48 hrs by sulforhodamine B assay; conditions: NCI-H460, 48 h, read-out: Activity
MDA-MB-435 [10] = test: Growth inhibition of human MDA-MB-435 cells assessed as cell growth at 10^-4 M incubated for 48 hrs by sulforhodamine B assay; conditions: MDA-MB-435, 48 h, read-out: Activity
[11] = Growth inhibition of human SKOV3 cells incubated for 48 hrs by sulforhodamine B assay; conditions: SK-OV-3, 48 h
Summary of the method: (§3)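 Cells were plated at 5,000–40,000 per well according to doubling time and preincubated 24 h at 37 °C in 5% CO2; time-zero plates were then TCA-fixed. Five concentrations (10-fold or ½-log dilutions, DMSO stock) were incubated 48 h. Cells were TCA-fixed, stained with 0.4% SRB and read at 515 nm. GI50 was taken where [(Ti−Tz)/(C−Tz)]×100 = 50.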

[12] = Growth inhibition of human SNB75 cells incubated for 48 hrs by sulforhodamine B assay; conditions: SNB-75, 48 h; summary of the method: as §3
A498 [13] = test: Growth inhibition of human A498 cells assessed as cell growth at 10^-6 M incubated for 48 hrs by sulforhodamine B assay; conditions: A498, 48 h, read-out: Activity; summary of the method: as §1
[14] = Growth inhibition of human LOXIMVI cells incubated for 48 hrs by sulforhodamine B assay; conditions: LOX IMVI; summary of the method: as §3
Malme-3M = test: Growth inhibition of human MALME-3M cells assessed as cell growth at 10^-5 M incubated for 48 hrs by sulforhodamine B assay; conditions: read-out: Activity
[15] = Growth inhibition of human colon cancer cells incubated for 48 hrs by sulforhodamine B assay; conditions: Cancer cell lines; for CC50: read-out: LC50 (the source's name)
[16] = Growth inhibition of human DU145 cells assessed as cell growth at 10^-5 M incubated for 48 hrs by sulforhodamine B assay; conditions: DU-145, 48 h, read-out: Activity; summary of the method: as §2
EKVX = test: Growth inhibition of human EKVX cells assessed as cell growth at 10^-7 M incubated for 48 hrs by sulforhodamine B assay; conditions: read-out: Activity; summary of the method: as §2
NCI-H322M = test: Growth inhibition of human NCI-H322M cells assessed as cell growth at 10^-4 M incubated for 48 hrs by sulforhodamine B assay; conditions: read-out: Activity
[17] = Growth inhibition of human HL-60(TB) cells assessed as cell growth at 10^-8 M incubated for 48 hrs by sulforhodamine B assay; conditions: HL-60, 48 h, read-out: Activity
Summary of the method: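 Cells plated at 5,000–40,000/well according to doubling time and preincubated 24 h at 37 °C, 5% CO₂, with time-zero plates TCA-fixed. Drugs were kept as DMSO concentrates at 400× the top concentration and diluted in medium with 50 µg/ml gentamicin. Five 10-fold or ½-log dilutions were run for 48 h, followed by SRB staining and A515. Percent growth = (Ti−Tz)/(C−Tz)×100, or (Ti−Tz)/Tz×100 when Ti<Tz.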

[18] = Growth inhibition of human HOP92 cells assessed as cell growth at 10^-6 M incubated for 48 hrs by sulforhodamine B assay; conditions: HOP-92, 48 h, read-out: Activity
ACHN = test: Growth inhibition of human ACHN cells assessed as cell growth at 10 uM incubated for 48 hrs by sulforhodamine B assay; conditions: read-out: Activity
Summary of the method: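 One-dose screen at 10 µM final. Cells are plated at 5,000–40,000 per well according to doubling time and preincubated 24 h at 37 °C, 5% CO₂. Compound (DMSO stock diluted in medium with 50 µg/ml gentamicin) is then added for 48 h. Growth percent is read by sulforhodamine B staining, absorbance at 515 nm.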

[19] = read-out: LC50 (the source's name)
[20] = read-out: pLC50 (the source's name) (converted)

Fc1ccc(-c2nc(Nc3ccc(-c4nc5ccccc5[nH]4)cc3)nc(N3CCOCC3)n2)cc1
growth at 10 µM (MDA-MB-435 [1]): -38%
growth at 10 µM [2]: -6.57%
growth at 10 µM [3]: -46%
growth at 0.1 µM [4]: 83%
GI50 (A498 [5]; read-out: GI50): 1.52 µM
CC50 (A498 [5]; [19]): 8.42 µM
TGI (A498 [5]; read-out: TGI): 3.57 µM
GI50 (A498 [5]; read-out: pGI50 (converted)): 1.51 µM
CC50 (A498 [5]; [20]): 8.51 µM
TGI (A498 [5]; read-out: pTGI (converted)): 3.55 µM
growth at 100 µM [6]: -45%
growth at 0.1 µM (MCF7): 89%
growth at 1 µM [7]: 102%
growth at 100 µM [8]: -16%
growth at 100 µM [9]: 4%
growth at 0.01 µM (NCI-H460): 104%
growth at 100 µM (MDA-MB-435 [10]): -42%
GI50 ([11]; read-out: GI50): 2.37 µM
CC50 [11, 19]: > 100 µM
TGI ([11]; read-out: TGI): 5.53 µM
GI50 ([11]; read-out: pGI50 (converted)): 2.34 µM
CC50 [11, 20]: > 100 µM
TGI ([11]; read-out: pTGI (converted)): 5.5 µM
GI50 ([12]; read-out: GI50): 1.8 µM
CC50 [12, 19]: > 100 µM
TGI ([12]; read-out: TGI): 10.5 µM
GI50 ([12]; read-out: pGI50 (converted)): 1.82 µM
CC50 [12, 20]: > 100 µM
TGI ([12]; read-out: pTGI (converted)): 10.5 µM
growth at 1 µM (A498 [13]): 74%
GI50 ([14]; read-out: GI50): 1.78 µM
TGI ([14]; read-out: TGI): 3.59 µM
GI50 ([14]; read-out: pGI50 (converted)): 1.78 µM
TGI ([14]; read-out: pTGI (converted)): 3.63 µM
growth at 10 µM (Malme-3M): -71%
GI50 [15]: 2.15 µM
TGI [15]: 4.73 µM
CC50 [15]: 7.9 µM
growth at 10 µM [16]: 25%
growth at 0.1 µM (EKVX): 91%
growth at 100 µM (NCI-H322M): 9%
growth at 0.01 µM [17]: 92%
growth at 1 µM [18]: 90%
growth at 10 µM (ACHN): 9%

Clc1ccc(-c2nc(Nc3ccc(-c4nc5ccccc5[nH]4)cc3)nc(N3CCOCC3)n2)cc1
growth at 10 µM (MDA-MB-435 [1]): -86.1%
growth at 10 µM [2]: -72.1%
growth at 10 µM [3]: -81.4%
growth at 0.1 µM [4]: 92%
GI50 (A498 [5]; read-out: GI50): 1.69 µM
TGI (A498 [5]; read-out: TGI): 3.29 µM
GI50 (A498 [5]; read-out: pGI50 (converted)): 1.7 µM
TGI (A498 [5]; read-out: pTGI (converted)): 3.31 µM
growth at 100 µM [6]: -71%
growth at 0.1 µM (MCF7): 86%
growth at 1 µM [7]: -80%
growth at 100 µM [8]: -41%
growth at 100 µM [9]: 1%
growth at 0.01 µM (NCI-H460): 101%
growth at 100 µM (MDA-MB-435 [10]): -49%
GI50 ([11]; read-out: GI50): 1.84 µM
CC50 [11, 19]: 100 µM
TGI ([11]; read-out: TGI): 3.28 µM
GI50 ([11]; read-out: pGI50 (converted)): 1.82 µM
CC50 [11, 20]: 100 µM
TGI ([11]; read-out: pTGI (converted)): 3.31 µM
GI50 ([12]; read-out: GI50): 1.75 µM
TGI ([12]; read-out: TGI): 3.25 µM
GI50 ([12]; read-out: pGI50 (converted)): 1.74 µM
TGI ([12]; read-out: pTGI (converted)): 3.24 µM
growth at 1 µM (A498 [13]): 89%
GI50 ([14]; read-out: GI50): 0.189 µM
GI50 ([14]; read-out: pGI50 (converted)): 0.191 µM
growth at 10 µM (Malme-3M): -78%
GI50 [15]: 0.26 µM
TGI [15]: 0.69 µM
CC50 [15]: 2.75 µM
growth at 10 µM [16]: -93%
growth at 0.1 µM (EKVX): 87%
growth at 100 µM (NCI-H322M): -22%
growth at 0.01 µM [17]: 97%
growth at 1 µM [18]: 68%
growth at 10 µM (ACHN): -90.6%

c1ccc2[nH]c(-c3ccc(Nc4nc(N5CCCCC5)nc(N5CCOCC5)n4)cc3)nc2c1
growth at 10 µM (MDA-MB-435 [1]): -27.3%
growth at 10 µM [2]: 43.4%
growth at 10 µM [3]: -22.7%
growth at 0.1 µM [4]: 100%
GI50 (A498 [5]; read-out: GI50): 1.77 µM
CC50 (A498 [5]; [19]): 9.89 µM
TGI (A498 [5]; read-out: TGI): 4.18 µM
GI50 (A498 [5]; read-out: pGI50 (converted)): 1.78 µM
CC50 (A498 [5]; [20]): 10 µM
TGI (A498 [5]; read-out: pTGI (converted)): 4.17 µM
growth at 100 µM [6]: -49%
growth at 0.1 µM (MCF7): 91%
growth at 1 µM [7]: 95%
growth at 100 µM [8]: -36%
growth at 100 µM [9]: -1%
growth at 0.01 µM (NCI-H460): 101%
growth at 100 µM (MDA-MB-435 [10]): -29%
GI50 ([11]; read-out: GI50): 2.37 µM
CC50 [11, 19]: 26.9 µM
TGI ([11]; read-out: TGI): 5.43 µM
GI50 ([11]; read-out: pGI50 (converted)): 2.34 µM
CC50 [11, 20]: 26.9 µM
TGI ([11]; read-out: pTGI (converted)): 5.37 µM
GI50 ([12]; read-out: GI50): 2.1 µM
CC50 [12, 19]: > 100 µM
TGI ([12]; read-out: TGI): 16.9 µM
GI50 ([12]; read-out: pGI50 (converted)): 2.09 µM
CC50 [12, 20]: > 100 µM
TGI ([12]; read-out: pTGI (converted)): 17 µM
growth at 1 µM (A498 [13]): 83%
GI50 ([14]; read-out: GI50): 1.75 µM
CC50 [14, 19]: 7.31 µM
TGI ([14]; read-out: TGI): 3.58 µM
GI50 ([14]; read-out: pGI50 (converted)): 1.74 µM
CC50 [14, 20]: 7.24 µM
TGI ([14]; read-out: pTGI (converted)): 3.55 µM
growth at 10 µM (Malme-3M): -80%
GI50 [15]: 2.43 µM
TGI [15]: 5.52 µM
CC50 [15]: 30.2 µM
growth at 10 µM [16]: 23%
growth at 0.1 µM (EKVX): 93%
growth at 100 µM (NCI-H322M): 10%
growth at 0.01 µM [17]: 98%
growth at 1 µM [18]: 95%
growth at 10 µM (ACHN): 22.9%

— ChEMBL document CHEMBL3808334, “Synthesis and in vitro evaluation of novel triazine analogues as anticancer agents and their interaction studies with bovine serum albumin” (Eur J Med Chem, 2016)
